The text below walks through data of ChEMBL document CHEMBL1138321, “Asymmetric synthesis of conformationally constrained fingolimod analogues--discovery of an orally active sphingosine 1-phosphate receptor type-1 agonist and receptor type-3 antagonist” (J Med Chem, 2007).

Assay [1] has as its target T1, Sphingosine kinase 2 (Mus musculus) (UniProt Q9JIA7).
T1 sequence (whole entry): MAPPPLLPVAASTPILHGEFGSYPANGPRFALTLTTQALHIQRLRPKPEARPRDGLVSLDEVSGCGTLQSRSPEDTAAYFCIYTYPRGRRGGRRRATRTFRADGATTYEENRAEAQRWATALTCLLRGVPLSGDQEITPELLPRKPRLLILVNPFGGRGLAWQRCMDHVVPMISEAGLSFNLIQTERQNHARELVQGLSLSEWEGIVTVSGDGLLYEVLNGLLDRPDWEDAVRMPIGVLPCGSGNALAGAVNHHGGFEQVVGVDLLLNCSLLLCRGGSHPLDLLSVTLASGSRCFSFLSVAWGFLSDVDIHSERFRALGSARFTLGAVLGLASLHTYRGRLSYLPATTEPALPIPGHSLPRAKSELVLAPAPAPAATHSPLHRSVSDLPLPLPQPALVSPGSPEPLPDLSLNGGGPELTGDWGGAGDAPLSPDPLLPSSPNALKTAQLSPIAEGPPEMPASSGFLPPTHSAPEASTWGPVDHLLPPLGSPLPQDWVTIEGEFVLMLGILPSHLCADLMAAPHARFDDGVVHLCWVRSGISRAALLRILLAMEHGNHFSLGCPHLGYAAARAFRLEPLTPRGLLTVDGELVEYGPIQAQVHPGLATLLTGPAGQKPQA
The experiment in a line: Substrate activity at mouse Sphk2 expressed in HEK293T cells. To be noted: HEK-293T.

Assay [2] deals with Sphingosine 1-phosphate receptor 3 (Homo sapiens) (UniProt Q99500). As to the kind of experiment: Antagonist activity at human S1P3 receptor expressed in CHOK1 cells assessed as effect on calcium mobilization. Format: functional, cell-based. The settings on record: CHO-K1. The method in brief:
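Calcium mobilization in a FACS-isolated clonal CHO K1 line stably expressing HA-tagged human S1P3, loaded with a calcium-sensitive dye. Concentration-effect curves for the agonist were run with and without 1 μM test phosphate. There were eight points in triplicate (SEM), and three independent experiments.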

For assay [3] the target is unchanged. The experiment in a line: Agonist activity at human S1P3 receptor expressed in CHOK1 cells. To be noted: CHO-K1. In kind it is functional, cell-based. The method, boiled down:
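Human S1P3 with N-terminal HA tag, stably expressed in a FACS-isolated clonal CHO K1 line. Confluent monolayers were washed and loaded with a calcium-sensitive fluorescent dye, and calcium transients were monitored on compound addition. Eight-point concentration-effect curves were run in triplicate and presented as SEM.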

Assay [4] has as its target T2, Sphingosine 1-phosphate receptor 4 (Homo sapiens) (UniProt O95977).
T2 sequence (whole entry): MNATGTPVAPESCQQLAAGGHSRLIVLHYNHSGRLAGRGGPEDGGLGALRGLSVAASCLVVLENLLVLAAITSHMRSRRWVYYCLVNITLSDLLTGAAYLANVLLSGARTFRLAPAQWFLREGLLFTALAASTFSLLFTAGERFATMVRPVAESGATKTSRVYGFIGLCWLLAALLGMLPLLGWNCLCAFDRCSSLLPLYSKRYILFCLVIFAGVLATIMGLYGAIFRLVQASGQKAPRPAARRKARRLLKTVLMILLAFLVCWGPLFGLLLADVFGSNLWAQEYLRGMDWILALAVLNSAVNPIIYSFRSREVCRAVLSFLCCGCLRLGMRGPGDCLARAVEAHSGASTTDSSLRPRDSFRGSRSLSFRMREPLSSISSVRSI
As to the kind of experiment: Activity at S1P4 receptor.

For assay [5], the target named is Sphingosine 1-phosphate receptor 2 (Homo sapiens) (UniProt O95136). As to the kind of experiment: Activity at S1P2 receptor.
Chain of Sphingosine 1-phosphate receptor 2 (Homo sapiens) (O95136 whole entry): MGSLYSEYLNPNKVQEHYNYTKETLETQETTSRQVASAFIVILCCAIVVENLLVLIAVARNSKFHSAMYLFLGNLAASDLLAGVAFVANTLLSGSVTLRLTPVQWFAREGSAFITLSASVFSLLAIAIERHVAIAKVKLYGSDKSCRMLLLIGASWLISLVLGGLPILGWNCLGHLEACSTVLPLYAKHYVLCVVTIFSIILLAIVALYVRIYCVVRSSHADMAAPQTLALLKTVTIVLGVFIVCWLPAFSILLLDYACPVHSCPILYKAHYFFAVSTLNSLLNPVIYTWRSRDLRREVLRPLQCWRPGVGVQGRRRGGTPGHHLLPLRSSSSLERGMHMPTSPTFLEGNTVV
Assay [6] relates to Mus musculus. As to the kind of experiment: Induction of lymphopenia in C57B1/6J mouse at 1 mg/kg, po after 48 hrs. Format: functional, organism-based. On the set-up: dose 1 mg/kg. The method, boiled down: (§1)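 Female C57Bl/6j mice (n=3 per group) received a single oral gavage of 1 mg/kg in 2% hydroxypropyl β-cyclodextrin on day 0. Blood was drawn from the orbital sinus under light anesthesia on the indicated days. Total lymphocytes were counted on a Hemavet 950 blood analyzer.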

The test system of assay [7] is Mus musculus. The experiment in a line: Induction of lymphopenia in C57B1/6J mouse at 1 mg/kg, po after 8 days. Format: functional, organism-based. On the set-up: dose 1 mg/kg. The method, boiled down:
as §1

Activity calls are given as the source filed them. The rule behind the calls is not given here.

Chain of Sphingosine 1-phosphate receptor 3 (Homo sapiens) (Q99500 whole entry): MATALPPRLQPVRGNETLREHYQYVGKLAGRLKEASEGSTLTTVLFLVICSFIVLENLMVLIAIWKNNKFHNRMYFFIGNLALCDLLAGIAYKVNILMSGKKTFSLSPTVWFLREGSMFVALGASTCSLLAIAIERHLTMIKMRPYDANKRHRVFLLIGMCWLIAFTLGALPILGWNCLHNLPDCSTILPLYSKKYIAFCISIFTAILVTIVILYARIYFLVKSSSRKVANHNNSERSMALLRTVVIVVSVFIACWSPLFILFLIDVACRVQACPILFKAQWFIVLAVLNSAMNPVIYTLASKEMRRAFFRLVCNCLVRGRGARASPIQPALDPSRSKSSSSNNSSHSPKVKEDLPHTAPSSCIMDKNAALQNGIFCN

With `CCCCCCCCc1ccc([C@@H]2CC[C@@](N)(CO)C2)cc1`, the result in assay [1] was inactive.

In the case of `CCCCCCCCc1ccc([C@@H]2CC[C@@](N)(COP(=O)(O)O)C2)cc1`, in assay [2], the outcome was Active. Also, the result in assay [3] was inactive.

With `CCCCCCCCc1ccc(C2CCC(N)(COP(=O)(O)O)C2)cc1` (configuration not stated), the result in assay [4] was Active. For the same compound, in assay [5], the result was inactive.

For the compound `CCCCCCCCc1ccc([C@H]2CC[C@](N)(CO)C2)cc1`, the result in assay [6] and in assay [1] was Active.

For `CCCCCCCCc1ccc([C@@H]2CC[C@](N)(CO)C2)cc1`, the result in assay [6], in assay [7] and in assay [1] was Active.

In the case of `CCCCCCCCc1ccc([C@H]2CC[C@](N)(COP(=O)(O)O)C2)cc1`, the outcome in assay [2] was Active. Moreover, the result in assay [3] was inactive.

Turning to `CCCCCCCCc1ccc([C@H]2CC[C@@](N)(CO)C2)cc1`, the outcome in assay [1] was inactive.

As for `CCCCCCCCc1ccc([C@@H]2CC[C@](N)(COP(=O)(O)O)C2)cc1`, the result in assay [2] and in assay [3] was inactive.

In the case of `CCCCCCCCc1ccc([C@H]2CC[C@@](N)(COP(=O)(O)O)C2)cc1`, in assay [2], the result was Active. Besides, the result in assay [3] was inactive.
